The record followed here is ChEMBL document CHEMBL3352568, “Synthesis and evaluation of in vitro antimycobacterial activity of novel 1H-benzo[d]imidazole derivatives and analogues” (Eur J Med Chem, 2015).

Values after ≈ are worked out from the molar mass of the structure shown.

The test system of assay [1] is Mycobacterium tuberculosis. Nature of the assay: Antimicrobial activity against Mycobacterium tuberculosis H37Rv by two-fold serial dilution method. Format: functional. In short, it runs like this:
(§1)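 Classical test-tube successive two-fold dilution in Youmans' modification of Proskauer and Beck liquid medium with 10% bovine serum. Inocula from 14-day-old cultures. Compounds dissolved in ethylene glycol (stock 10 mg/mL), diluted in medium to 0.75–100 µg/mL. Incubated at 37 °C. MIC is the lowest concentration inhibiting growth relative to a compound-free control.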

The subject of assay [2] is Mycobacterium tuberculosis. Nature of the assay: Antimicrobial activity against Mycobacterium tuberculosis Spec. 192 by two-fold serial dilution method. Format: functional. In short, it runs like this: as §1
Assay [3] has as its system Mycobacterium tuberculosis. Nature of the assay: Antimicrobial activity against Mycobacterium tuberculosis Spec. 210 by two-fold serial dilution method. The assay is classed as functional. In short, it runs like this: as §1
Assay [4] deals with A549. Put plainly: Cytotoxicity against human A549 cells assessed as growth inhibition after 120 hrs by MTT assay. To be noted: A549, 120 h. The assay is classed as functional, cell-based. In short, it runs like this:
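A549 cells were seeded at 4x10^3/well in RPMI1640 with 10% FBS and penicillin/streptomycin and attached overnight. Compounds were added from DMSO stocks at 200-fold concentration, with DMSO-only controls, and cells were exposed continuously for 120 h at 37 °C in 5% CO2. MTT (4 mg/mL in PBS) was added for 4 h, formazan dissolved in DMSO, and A540 read versus untreated cells. IC50 was taken as 50% growth inhibition; at least two independent experiments in duplicate.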

For assay [5], the system named is LLC-PK1. Put plainly: Cytotoxicity against pig LLC-PK1 cells assessed as growth inhibition after 120 hrs by MTT assay. Format: cell-based. To be noted: Sus scrofa, LLC-PK1, 120 h. In short, it runs like this:
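LLC-PK1 cells were seeded at 1.25x10^4/well in Medium 199 with 3% FBS and penicillin/streptomycin and attached overnight. Compounds were added from DMSO stocks at 200-fold concentration, with DMSO-only controls, and cells were exposed continuously for 120 h at 37 °C in 5% CO2. MTT (4 mg/mL in PBS) was added for 4 h, formazan dissolved in DMSO, and A540 read versus untreated cells. IC50 was taken as 50% growth inhibition; at least two independent experiments in duplicate.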
A general note: Formazan colour is commonly taken as a measure of viable cells.

Consider `Fc1ccc2[nH]c(CCC3CCCCC3)nc2c1`, for which the MIC in assay [1], in assay [2] and in assay [3] was 3.1 µg/mL (≈ 12.6 µM) each time.
`Cc1cc2nc(CCCC3CCCCC3)[nH]c2cc1C`: the MIC was 25 µg/mL (≈ 92.4 µM) in assay [1], 6.2 µg/mL (≈ 22.9 µM) in assay [2] and 6.2 µg/mL (≈ 22.9 µM) in assay [3].
With `Cc1ccc2[nH]c(CCCc3ccccc3)nc2c1`, the MIC in assay [1] is 25 µg/mL (≈ 99.9 µM); in assay [2] it was 6.2 µg/mL (≈ 24.8 µM); in assay [3], 100 µg/mL (≈ 399 µM).
With `Cc1cc2nc(CCCc3ccccc3)[nH]c2cc1C`, the minimal inhibitory concentration (MIC) in assay [1], in assay [2] and in assay [3] was 6.2 µg/mL (≈ 23.5 µM) throughout.
With `O=S(=O)(c1ccccc1)n1c(CCCc2ccccc2)nc2cc(F)ccc21`, the minimal inhibitory concentration (MIC) in assay [1] amounted to 100 µg/mL (≈ 254 µM); in assay [2], 100 µg/mL (≈ 254 µM); in assay [3], 50 µg/mL (≈ 127 µM).
`c1ccc(-c2ccnc(-c3nc4ccncc4[nH]3)c2)cc1`: the MIC in assay [1] is 12.5 µg/mL (≈ 45.9 µM); in assay [2] it was 12.5 µg/mL (≈ 45.9 µM); in assay [3], 3.1 µg/mL (≈ 11.4 µM).
Regarding `Fc1ccc2[nH]c(-c3cc(-c4ccccc4)ccn3)nc2c1`, the MIC in assay [1] came out at 6.2 µg/mL (≈ 21.4 µM); in assay [2], 12.5 µg/mL (≈ 43.2 µM); in assay [3], 6.2 µg/mL (≈ 21.4 µM).
Take `Cc1cc2nc(-c3cc(-c4ccccc4)ccn3)[nH]c2cc1C`: the values for the MIC in assay [1], in assay [2] and in assay [3] were 25 µg/mL (≈ 83.5 µM), 12.5 µg/mL (≈ 41.8 µM) and 12.5 µg/mL (≈ 41.8 µM), respectively.
For `Fc1ccc2[nH]c(CCCc3ccccc3)nc2c1`, the MIC in assay [1] was found to be 12.5 µg/mL (≈ 49.2 µM); in assay [2], 50 µg/mL (≈ 197 µM); in assay [3] it was 50 µg/mL (≈ 197 µM).
Turning to `Clc1cc2nc(CCCC3CCCCC3)[nH]c2cc1Cl`, the MIC in assay [1] is 12.5 µg/mL (≈ 40.2 µM); in assay [2], 6.2 µg/mL (≈ 19.9 µM); in assay [3], 6.2 µg/mL (≈ 19.9 µM).
Turning to `Cc1cc2nc(CCC3CCCCC3)[nH]c2cc1C`, the MIC in assay [1], in assay [2] and in assay [3] was 0.75 µg/mL (≈ 2.93 µM) throughout. Besides, the figures for the IC50 in assay [4] and in assay [5] were 11.2 µM and 43.9 µM, respectively.
With `NC(=O)c1cnccn1` [PYRAZINAMIDE], the MIC in assay [1] is 25 µg/mL (≈ 203 µM); in assay [2] it was 25 µg/mL (≈ 203 µM); in assay [3], greater than 400 µg/mL.
On to `c1ccc(-c2ccnc(-c3nc4ccccc4[nH]3)c2)cc1`, for which the values for the MIC in assay [1], in assay [2] and in assay [3] were 12.5 µg/mL (≈ 46.1 µM), 6.2 µg/mL (≈ 22.9 µM) and 6.2 µg/mL (≈ 22.9 µM), respectively.
For `Brc1ccc2[nH]c(CCC3CCCCC3)nc2c1`, the MIC in assay [1], in assay [2] and in assay [3] was 0.75 µg/mL (≈ 2.44 µM) in each case. The values for the IC50 in assay [4] and in assay [5] were 13.4 µM and 32.6 µM, respectively.
`c1ccc(-c2ccnc(-c3nc4cccnc4[nH]3)c2)cc1`: the MIC in assay [1], in assay [2] and in assay [3] was 12.5 µg/mL (≈ 45.9 µM) in each case.
In the case of `Brc1cnc2[nH]c(-c3cc(-c4ccccc4)ccn3)nc2c1`, the MIC in assay [1], in assay [2] and in assay [3] was 25 µg/mL (≈ 71.2 µM) each time.
In the case of `NNC(=O)c1ccncc1` [ISONIAZID], the figures for the MIC in assay [1], in assay [2] and in assay [3] were 12.5 µg/mL (≈ 91.1 µM), 12.5 µg/mL (≈ 91.1 µM) and 25 µg/mL (≈ 182 µM), respectively.
Take `CS(=O)(=O)n1c(CCCc2ccccc2)nc2cc(F)ccc21`: the MIC in assay [1], in assay [2] and in assay [3] was 50 µg/mL (≈ 150 µM) each time.
Take `CO[C@H]1/C=C/O[C@@]2(C)Oc3c(C)c(O)c4c(O)c(c(/C=N/N5CCN(C)CC5)c(O)c4c3C2=O)NC(=O)/C(C)=C\C=C\[C@H](C)[C@H](O)[C@@H](C)[C@@H](O)[C@@H](C)[C@H](OC(C)=O)[C@@H]1C` [RIFAMPIN]: the MIC in assay [1] amounted to 1.2 µg/mL (≈ 1.46 µM); in assay [2], 1.2 µg/mL (≈ 1.46 µM); in assay [3], 2.5 µg/mL (≈ 3.04 µM).
On to `Clc1cc2nc(CCC3CCCCC3)[nH]c2cc1Cl`, for which the MIC in assay [1], in assay [2] and in assay [3] was 0.75 µg/mL (≈ 2.52 µM) throughout. Further, the IC50 is 11.1 µM in assay [4] and 9.62 µM in assay [5].
Take `Clc1ccc2[nH]c(-c3cc(-c4ccccc4)ccn3)nc2c1`: the MIC in assay [1] is 12.5 µg/mL (≈ 40.9 µM); in assay [2], 12.5 µg/mL (≈ 40.9 µM); in assay [3], 6.2 µg/mL (≈ 20.3 µM).
For `Brc1ccc2[nH]c(-c3cc(-c4ccccc4)ccn3)nc2c1`, the MIC was determined as 12.5 µg/mL (≈ 35.7 µM) in assay [1], 12.5 µg/mL (≈ 35.7 µM) in assay [2] and 6.5 µg/mL (≈ 18.6 µM) in assay [3].
On to `Clc1cc2nc(CCCc3ccccc3)[nH]c2cc1Cl`, for which the MIC in assay [1], in assay [2] and in assay [3] was 6.2 µg/mL (≈ 20.3 µM) each time.
As to `Cc1ccc2[nH]c(CCC3CCCCC3)nc2c1`, the minimum inhibitory concentration (MIC) in assay [1], in assay [2] and in assay [3] was 1.5 µg/mL (≈ 6.19 µM) in each case.
Consider `O=[N+]([O-])c1ccc2[nH]c(CCC3CCCCC3)nc2c1`, for which the minimal inhibitory concentration (MIC) in assay [1], in assay [2] and in assay [3] was 3.1 µg/mL (≈ 11.3 µM) throughout.
For `Fc1ccc2[nH]c(CCCC3CCCCC3)nc2c1`, the MIC in assay [1], in assay [2] and in assay [3] was 6.2 µg/mL (≈ 23.8 µM) throughout.
Take `Cc1ccc2[nH]c(-c3cc(-c4ccccc4)ccn3)nc2c1`: the values for the MIC in assay [1], in assay [2] and in assay [3] were 3.1 µg/mL (≈ 10.9 µM), 6.2 µg/mL (≈ 21.7 µM) and 3.1 µg/mL (≈ 10.9 µM), respectively.
Turning to `Clc1ccc2[nH]c(CCC3CCCCC3)nc2c1`, the MIC in assay [1], in assay [2] and in assay [3] was 0.75 µg/mL (≈ 2.85 µM) throughout. Besides, the IC50 in assay [4] was found to be 10.9 µM; in assay [5], 17.1 µM.

The MIC is the lowest concentration that inhibits growth of the organism. Low readings indicate a more susceptible organism, high ones a less susceptible organism. Usually IC50 stands for the point on the concentration scale where inhibition reaches its midpoint.
